The record followed here is ChEMBL document CHEMBL1156765, “Novel organic proteasome inhibitors identified by virtual and in vitro screening” (J Med Chem, 2010).

The species named for assay [1] is Oryctolagus cuniculus. Put plainly: Inhibition of trypsin-like activity of rabbit 20S proteasome at 50 uM at pH 8 after 15 mins. Summed up: (§1)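 Rabbit 20S proteasome held with inhibitor for 15 min at pH 8, 37 °C. The matching fluorogenic substrate was then added to read the remaining chymotrypsin-like, post-acid or trypsin-like activity. Results are reported as IC50, or as % inhibition at a single inhibitor concentration of 50 or 100 μM.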

A further assay concerns HEK293. As to the kind of experiment: Cytotoxicity against human HEK293 cells after 48 hrs by XTT assay. Type of assay: functional, cell-based. Particulars: HEK293, 48 h. For orientation: Formazan colour is commonly taken as a measure of viable cells.
Assay [2] in a line: Inhibition of chymotrypsin-like activity of rabbit 20S proteasome at pH 8 after 15 mins. Particulars: for pIC50: read-out: IC50. Set-up: species or system Oryctolagus cuniculus. Summed up: as §1
For assay [3], the species on record is Oryctolagus cuniculus. Put plainly: Inhibition of post-acid activity of rabbit 20S proteasome at 50 uM at pH 8 after 15 mins. Summed up:
as §1

Assay [4] can be described thus: Inhibition of trypsin-like activity of rabbit 20S proteasome at pH 8 after 15 mins. Set-up: species or system Oryctolagus cuniculus. Particulars: for pIC50: read-out: IC50. An outline of the steps:
as §1

Assay [5] in a line: Inhibition of post-acid activity of rabbit 20S proteasome at pH 8 after 15 mins. Set-up: species or system Oryctolagus cuniculus. The note with it: for pIC50: read-out: IC50. Summed up:
as §1

The species entered for assay [6] is Oryctolagus cuniculus. Put plainly: Inhibition of post-acid activity of rabbit 20S proteasome at 100 uM at pH 8 after 15 mins. Summed up: as §1
Assay [7] is filed under the species Oryctolagus cuniculus. As to the kind of experiment: Inhibition of trypsin-like activity of rabbit 20S proteasome at 100 uM at pH 8 after 15 mins. Summed up:
as §1

For assay [8], the species on record is Oryctolagus cuniculus. Put plainly: Inhibition of chymotrypsin-like activity of rabbit 20S proteasome at 50 uM at pH 8 after 15 mins. An outline of the steps: as §1
The species entered for assay [9] is Oryctolagus cuniculus. As to the kind of experiment: Inhibition of chymotrypsin-like activity of rabbit 20S proteasome at 100 uM at pH 8 after 15 mins. An outline of the steps: as §1
In assay [10] the target is T1, Calpain-1 catalytic subunit (Homo sapiens) (UniProt P07384).
T1 sequence (whole entry): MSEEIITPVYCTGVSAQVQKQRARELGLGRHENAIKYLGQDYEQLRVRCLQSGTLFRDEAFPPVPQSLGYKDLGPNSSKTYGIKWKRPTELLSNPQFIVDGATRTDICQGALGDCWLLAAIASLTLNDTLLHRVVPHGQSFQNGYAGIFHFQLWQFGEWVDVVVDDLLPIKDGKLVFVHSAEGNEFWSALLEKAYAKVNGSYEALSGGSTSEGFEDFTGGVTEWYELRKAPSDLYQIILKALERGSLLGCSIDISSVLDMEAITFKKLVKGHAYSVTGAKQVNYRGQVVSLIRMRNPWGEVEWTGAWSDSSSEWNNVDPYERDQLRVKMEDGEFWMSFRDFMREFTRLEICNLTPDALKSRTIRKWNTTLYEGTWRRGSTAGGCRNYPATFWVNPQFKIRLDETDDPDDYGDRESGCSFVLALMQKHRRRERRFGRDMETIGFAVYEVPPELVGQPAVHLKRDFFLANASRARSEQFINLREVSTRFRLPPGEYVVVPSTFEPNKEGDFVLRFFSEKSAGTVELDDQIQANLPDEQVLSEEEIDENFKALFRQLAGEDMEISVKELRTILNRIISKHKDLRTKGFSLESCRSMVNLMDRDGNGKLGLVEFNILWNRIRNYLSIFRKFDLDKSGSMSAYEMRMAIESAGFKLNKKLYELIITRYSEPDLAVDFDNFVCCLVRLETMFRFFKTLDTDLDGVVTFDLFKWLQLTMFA
As to the kind of experiment: Inhibition of cytosolic calpain 1 at 50 uM at pH 7.2.

Another assay concerns HeLa. Put plainly: Cytotoxicity against human HeLa cells after 48 hrs by XTT assay. The format is functional, cell-based.
For assay [11], the target named is T1, Calpain-1 catalytic subunit (Homo sapiens). Put plainly: Inhibition of cytosolic calpain 1 at 100 uM at pH 7.2.

SMILES strings stand for the structures. pEC50, pIC50: −log10 of the molar value. Active and inactive are the calls of the source. The rule behind the calls is not given here. Some results are limits rather than exact numbers.

Usually inhibition stands for the relative decrease from the control value, in per cent. The low end stands for little suppression, the high end for strong suppression. One may read the pEC50 as −log10 of the EC50, conventionally taken in molar units. A higher pEC50 goes with a low EC50. Usually pIC50 stands for the negative decadic logarithm of the IC50, by convention in mol/L. Turning to `Cc1ccc(-c2nnc(Nc3cccc(O)c3)c3ccccc23)cc1S(=O)(=O)NC(C)(C)C`, the inhibition stood at 44% in the assay filed under Oryctolagus cuniculus [1] and 29% in the assay listed under Oryctolagus cuniculus [3]. Further, the negative logarithm of the EC50 (pEC50) in the assay on HEK293 is 4.98. The pIC50 in assay [2] is 4.55.

As to `CC(C)(C)c1ccc(/C=C/C(=O)N2CCN(c3ccc([N+](=O)[O-])cc3)CC2)cc1`, the IC50 result in [2] and in [4] was “Not Active” throughout. In the assay filed under Oryctolagus cuniculus [3], this compound displayed an inhibition of 52%.

As to `Cc1ccc(-c2nnc(Nc3cccc(O)c3)c3ccccc23)cc1S(=O)(=O)NC(C)(C)CO`, the pIC50 in [2] is 4.45; in [4] it was 4.17; in [5], 4.83.

With `CC(C)(C)c1ccc(C(=O)Nc2ccc(S(=O)(=O)N3CCCCCC3)cc2)cc1`, the inhibition in the assay listed under Oryctolagus cuniculus [6] was 63%. Besides, the negative-log IC50 (pIC50) in assay [2] is < 4.30.

As for `CCOC(=O)CNS(=O)(=O)c1cc(-c2nnc(Nc3cccc(O)c3)c3ccccc23)ccc1C`, the inhibition stood at 63% in the assay filed under Oryctolagus cuniculus [7] and 35% in the assay filed under Oryctolagus cuniculus [8]. For the same compound, the pEC50 in the assay on HEK293 is 4.86. The pIC50 in [5] is 4.41.

On to `CCc1ccc(-c2cc(C(=O)Nc3ccc(S(=O)(=O)NC(C)=O)cc3)c3ccccc3n2)cc1`, for which the inhibition in the assay listed under Oryctolagus cuniculus [6] was 45%. For the same compound, in assay [2], the IC50 entry is recorded as “Not Active”. Further, in [4], the negative-log IC50 (pIC50) was 4.59.

With `Cc1ccccc1C(=O)Nc1ccc(S(=O)(=O)NCc2ccccc2)cc1`, the inhibition in the assay filed under Oryctolagus cuniculus [7] was found to be 13%; in the assay listed under Oryctolagus cuniculus [3] it was 54%. Further, the IC50 entry in [2] is given as “Not Active”.

On to `CCN(CC)S(=O)(=O)c1ccc(NC(=O)c2ccc(C(C)(C)C)cc2)cc1`, for which the inhibition in the assay filed under Oryctolagus cuniculus [9] came to 87%. Moreover, the negative logarithm of the IC50 (pIC50) in assay [5] is < 4.60.

In the case of `O=C(Nc1ccc(S(=O)(=O)NCc2ccccc2)cc1)c1cc(-c2cccs2)nc2ccccc12`, the IC50 entry in [5] was “Not Active”. Besides, in the assay filed under Oryctolagus cuniculus [8], the inhibition worked out at 70.1%.

`CCOc1ccc(-c2cc(C(=O)Nc3ccc(S(=O)(=O)NC(C)=O)cc3)c3ccccc3n2)cc1`: the inhibition in the assay filed under Oryctolagus cuniculus [1] is 45%; in the assay filed under Oryctolagus cuniculus [6], 42%. Besides, the IC50 entry in [2] was “Not Active”.

`COc1ccc(NC(=O)C23CC4CC(C2)CC(C(=O)Nc2ccc(OC)cc2)(C4)C3)cc1`: the negative logarithm of the IC50 (pIC50) in assay [2] is 4.93; in [5], 4.91.

Turning to `Cc1ccc(-c2nnc(Nc3ccccc3)c3ccccc23)cc1S(=O)(=O)NCC1CCCO1` (stereo not drawn), in [2], the IC50 entry is on record as “Not Active”. Moreover, in the assay listed under Oryctolagus cuniculus [3], the inhibition amounted to 52%.

In the case of `C=CCN(CC=C)S(=O)(=O)c1ccc(NC(=O)c2ccc(C(C)(C)C)cc2)cc1`, the result in assay [10] and in assay [11] was inactive. The pEC50 with HeLa was 4.91; in the assay on HEK293 it was 5.01. Moreover, the pIC50 in assay [2] was 5.72; in [4], 5.35; in assay [5], 5.00.

Consider `COc1ccc(N2CCN(C(=S)Nc3ccc([N+](=O)[O-])cc3)CC2)cc1`, for which the negative logarithm of the EC50 (pEC50) in the assay on HEK293 is 4.30. Also, the pIC50 in assay [2] was 4.97; in [5], 5.05.

On to `CCCN(CCC)S(=O)(=O)c1ccc(NC(=O)c2ccc(C(C)(C)C)cc2)cc1`, for which the result in [10] and in assay [11] was inactive. Further, the negative-log EC50 (pEC50) in the assay with HeLa is 5.05; in the assay on HEK293 it was > 5.30. Moreover, the values for the pIC50 in [2] and in assay [5] were 4.72 and 5.10, respectively.

On to `CC(=O)NS(=O)(=O)c1ccc(NC(=O)c2cc(-c3ccc(Cl)s3)nc3ccccc23)cc1`, for which the negative-log EC50 (pEC50) with HeLa was 4.00; in the assay on HEK293, 4.12.

As to `COc1ccc(N2CCN(C(=O)COc3ccc(C(C)(C)C)cc3)CC2)c([N+](=O)[O-])c1`, the IC50 entry in assay [5] is “Not Active”. In addition, the inhibition in the assay filed under Oryctolagus cuniculus [8] came out at 40%.

As for `CC(C)(C)c1ccc(OCC(=O)N2CCN(c3ccc([N+](=O)[O-])cc3)CC2)c(Br)c1`, the IC50 result in [2] and in assay [4] was “Not Active” throughout. This compound returned an inhibition in the assay filed under Oryctolagus cuniculus [3] of 49%.

Consider `COc1ccc(NC(=O)C23CC4CC(C2)CC(c2ccc(C)cc2)(C4)C3)cc1`, for which the pIC50 was 4.58 in assay [2] and 4.30 in [5].
